{"source": "paper PMC3219927", "about": "(Nature medicine, 2011)", "key": {"[1]": {"test_system": "N-type Ca^2+ channels", "format": "cell-based", "details": "DRGs, Fura-2 imaging"}, "[2]": {"test_system": "hippocampal neurons", "experiment": "Depolarization-induced calcium influx, hippocampal neurons", "format": "cell-based", "details": "plasmid expression"}, "[3]": {"test_system": "cytosolic loop 1 (L1) of CaV2.2", "experiment": "Surface plasmon resonance, immobilized L1", "format": "binding", "details": "1/3/5 μM; dissociation monitored for 4 min", "method_in_brief": "(§1)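 Test peptide or scrambled control peptide injected at 1, 3 and 5 μM over immobilized CaV2.2 L1 or Ct-dis. Binding was recorded as sensorgrams in resonance units, with dissociation followed for 4 min.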"}, "[4]": {"test_system": "neurons", "experiment": "Cell permeation / entry into neurons", "details": "in vitro, ex vivo and in vivo"}, "[5]": {"test_system": "interaction between tubulin and CRMP-2", "experiment": "Co-immunoprecipitation with CRMP-2 antibody from spinal cord lysates, tubulin", "format": "binding"}, "[6]": {"test_system": "neurons", "details": "not told"}, "[7]": {"test_system": "distal C-terminus (Ct-dis) of CaV2.2", "experiment": "Surface plasmon resonance, immobilized Ct-dis", "format": "binding", "details": "1/3/5 μM; dissociation monitored for 4 min", "method_in_brief": "as §1"}, "[8]": {"test_system": "interaction between CRMP-2 and Ct-dis of CaV2.2", "experiment": "In vitro binding", "details": "Ct-dis-GST, peptide 10 μM", "method_in_brief": "(§2)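 GST fusions of the CaV2.2 loop 1 (L1) or distal C-terminus (Ct-dis) incubated in vitro with CRMP-2 alongside test peptide or scrambled control peptide, each at 10 μM. CRMP-2 retained on the fusion proteins was detected by immunoblot with a CRMP-2 antibody.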"}, "[9]": {"test_system": "CaV2.2", "experiment": "CaV2.2 surface localisation", "format": "cell-based", "details": "CAD neuronal cell line, co-expression of CaV2.2 with CBD3 (fused to GFP)"}, "[10]": {"test_system": "dorsal root ganglion (DRG) neurons", "experiment": "Depolarization-induced calcium influx, DRG neurons", "format": "cell-based", "details": "plasmid expression"}, "[11]": {"test_system": "interaction between CRMP-2 and L1 of CaV2.2", "experiment": "In vitro binding", "details": "L1-GST, peptide 10 μM", "method_in_brief": "as §2"}, "[12]": {"test_system": "formalin-induced edema", "experiment": "Formalin-induced paw edema", "format": "in vivo, rat", "details": "formalin 2.5%, compared to saline; 1 h after injection"}, "[13]": {"test_system": "meningeal blood flow (dura mater)", "experiment": "Laser Doppler flowmetry of meningeal blood flow", "format": "in vivo, rat"}, "[14]": {"test_system": "ddC-induced tactile hypersensitivity", "experiment": "ddC-induced neuropathic pain, paw withdrawal threshold", "format": "in vivo, rat", "details": "single ddC injection"}}, "note": "Ends that are not written are not given here."}
{"compound": "CBD3 (ARSRLAELRGVPRGL)", "values": [{"measurement": "K+-evoked Ca2+ influx, channel selectivity", "setting": "[1]", "result": "reduced K^+-evoked Ca^2+ influx selectively through N-type Ca^2+ channels"}, {"measurement": "Depolarization-induced calcium influx", "setting": "[2]", "result": "reduced depolarization-induced calcium influx"}, {"measurement": "Binding to immobilized L1", "setting": "[3]", "result": "bound to immobilized L1 and Ct-dis proteins"}, {"measurement": "Passage into cells, time", "setting": "[4]", "result": "conjugation of CBD3 to HIV-1 TAT facilitated its passage into cells in vitro, ex vivo and in vivo within minutes"}, {"measurement": "Effect on interaction between tubulin and CRMP-2", "setting": "[5]", "result": "did not affect the interaction between tubulin and CRMP-2"}, {"measurement": "Cell permeability / entry into neurons", "setting": "[6]", "result": "not cell permeant"}, {"measurement": "Binding to immobilized Ct-dis", "setting": "[7]", "result": "bound to immobilized L1 and Ct-dis proteins"}, {"measurement": "Ability of Ct-dis to pull down CRMP-2", "setting": "[8]", "result": "dramatic reduction in ability of L1 or Ct-dis proteins to pull down CRMP-2"}, {"measurement": "CaV2.2 localisation on co-expression", "setting": "[9]", "result": "almost complete retention of the channel in cytoplasmic aggregates"}, {"measurement": "Depolarization-induced calcium influx", "setting": "[10]", "result": "reduced depolarization-induced calcium influx"}, {"measurement": "Ability of L1 to pull down CRMP-2", "setting": "[11]", "result": "dramatic reduction in ability of L1 or Ct-dis proteins to pull down CRMP-2"}]}
{"compound": "Formalin", "values": [{"measurement": "Change in paw thickness", "setting": "[12]", "result": 4, "unit": "fold"}]}
{"compound": "CGRP8-37: CGRP antagonist (VTHRLAGLLSRSGGVVKNNFVPTNVGSKAF; ends and bridges not checked; UniProt P06881 90-119, looked up, fragment)", "values": [{"measurement": "Dependence of capsaicin-induced blood flow changes on CGRP", "setting": "[13]; prior dural administration of CGRP antagonist", "result": "could be blocked by prior dural administration of the CGRP antagonist, CGRP8-37"}]}
{"compound": "Nc1ccn([C@H]2CC[C@@H](CO)O2)c(=O)n1", "note": "[ddC, 2',3'-dideoxycytidine]", "values": [{"measurement": "PWT after ddC", "setting": "[14]", "result": "exhibited a decrease in PWT"}]}
{"compound": "COc1cc(CNC(=O)CCCC/C=C/C(C)C)ccc1O", "note": "[Capsaicin, capsaicin]", "values": [{"measurement": "Meningeal blood flow response to capsaicin alone", "setting": "[13]; nasally administered capsaicin, 100 nM", "result": "rapid and robust increase in meningeal blood flow"}]}
